Source: ChEMBL document CHEMBL1134348, “Novel glucocorticoid antedrugs possessing a 17beta-(gamma-lactone) ring” (J Med Chem, 2001)

Assays:
[1] = % stability in human plasma after 10 minutes.; type: ADME, organism-based; details: plasma, read-out: Stability
In short: (§1)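 Pooled heparinized plasma from 4 volunteers was incubated at 37 °C with test compound at a final concentration of 30 ug/mL, with DMSO-only controls. The reaction was stopped with 2 M citric acid at 10 and 60 min, with a zero-time sample. Supernatants were analysed by reversed-phase HPLC at 240 nm against an internal standard, in duplicate, and reported as % compound remaining.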

[2] = % stability in human plasma after 60 minutes.; type: ADME, organism-based; details: plasma, read-out: Stability; in short: as §1
[3] = % stability in krebs buffer after 60 minutes.; type: physicochemical; details: Krebs buffer; read-out: Stability
In short: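 Test compound, at a final concentration of 30 ug/mL, was spiked into Krebs buffer at 37 °C for 60 min, then quenched with 2 M citric acid. Supernatant was analysed by reversed-phase HPLC with UV detection at 240 nm and an internal standard, in duplicate. The read-out was % compound remaining.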

[4] = half life in human plasma.; type: ADME, organism-based
In short: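 Pooled heparinised plasma from 4 volunteers, stored at −20 °C; compound spiked to final 30 ug/mL at 37 °C. Half-life taken from additional time points in this incubation; reaction stopped with 2 M citric acid, samples frozen overnight and centrifuged. Supernatant analysed by reverse-phase HPLC with UV at 240 nm, internal standard dexamethasone or hydrocortisone; duplicates.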

Rattus norvegicus [5] = experiment: Inhibition of rat ear edema as percentage change in mean weight (44.05+/-1.18 mg) from control group of 55.67+/-1.22 mg at 100 ug dose; type: functional
Rattus norvegicus [6] = experiment: Inhibition of rat ear edema as percentage change in mean weight (50.65 +/- 1.18 mg) from control group of 55.67+/-1.22 mg at 25 ug dose; type: functional
Rattus norvegicus [7] = experiment: Inhibition of rat ear edema as percentage change in mean weight (54.86 +/- 1.35 mg) from control group of 55.67+/-1.22 mg at 6.25 ug dose; type: functional
Rattus norvegicus [8] = experiment: Inhibition of rat ear edema as percentage change in mean weight (56.03 +/- 1.41 mg) from control group of 55.67+/-1.22 mg at 1.56 ug dose; type: functional

With `CC1(C)O[C@@H]2CC3C4C[C@H](F)C5=CC(=O)C=C[C@]5(C)[C@@]4(F)[C@@H](O)C[C@]3(C)[C@]2(SC2CCOC2=O)O1` (stereo partly drawn) the remaining at 10 min [1] was 24%, the remaining at 1 h [2] was 0% and the remaining at 1 h [3] was 74%. The half-life [4] was 4 min, the Decrease (Rattus norvegicus [5]) was 20.9% and the Decrease (Rattus norvegicus [6]) was 9.01%. The Decrease (Rattus norvegicus [7]) was 1.46% and the Decrease (Rattus norvegicus [8]) was 0%.
